Assay outcomes as filed in PubChem BioAssay.
MDM2 E3 inh: MDM2-luciferase reporter signal enhancers, primary screen, MDM2 E3 ligase inhibitor project, cell-based, luminescence, 1536-well; E3 ubiquitin-protein ligase Mdm2 (Homo sapiens), Q00987; cell-based MDM2 ubiquitination luciferase reporter, 2 h; 0 = plate control, 100 = twice control, blank-subtracted; signal enhancement, % at 5 µM; 210,000 tested, 0.11% active; AID 1230, 2008;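 active = signal enhancement of 30% or more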;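 note: luminescence tracks abundance of the self-degrading MDM2-luciferase fusion protein; higher signal means inhibition of MDM2 E3 ligase activity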
Target sequence (Q00987 whole entry, looked up, the tested form may be a part): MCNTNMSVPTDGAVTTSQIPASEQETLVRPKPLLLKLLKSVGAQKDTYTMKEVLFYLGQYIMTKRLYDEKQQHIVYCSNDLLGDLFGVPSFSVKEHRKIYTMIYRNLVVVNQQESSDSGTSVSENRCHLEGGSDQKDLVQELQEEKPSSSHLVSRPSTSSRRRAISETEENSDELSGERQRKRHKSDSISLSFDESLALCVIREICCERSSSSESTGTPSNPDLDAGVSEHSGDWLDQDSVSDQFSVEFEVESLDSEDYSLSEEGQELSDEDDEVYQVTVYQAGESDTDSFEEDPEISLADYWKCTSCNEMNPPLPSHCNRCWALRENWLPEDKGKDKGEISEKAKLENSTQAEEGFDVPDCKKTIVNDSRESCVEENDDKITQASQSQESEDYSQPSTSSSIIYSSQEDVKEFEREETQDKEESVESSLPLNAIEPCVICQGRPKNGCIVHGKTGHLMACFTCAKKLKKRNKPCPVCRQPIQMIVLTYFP
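system = mammalian cells stably expressing self-ubiquitinating, self-degrading MDM2 E3–luciferase fusion | quantity = 2000 cells per well seeded | incubation = 4 h cell settling then 2 h compound exposure, 37 °C | signal = SteadyLite luminescence, 15 min reagent step | benchmarks = plate control and blank wells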
Hsp70 act: Hsp70 transcriptional activators, primary screen, cell-based, HeLa, Hsp70 promoter luciferase, luminescence, 10 µM; activation, % at 10 µM; 200,000 tested, 0.04% active; HeLa Hsp70 promoter luciferase reporter; scaled: vehicle 0, proteasome-inhibitor control 100%; AID 1203, 2008;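 active = activation above the mean across all tested compounds plus 3 SD, cutoff set per campaign, cut at about 5.5% in these data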;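 note: 100% = MG132 at 30 µM as the positive control and 0% = DMSO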
Wee1 degr inh: Wee1 degradation inhibitors, primary screen, cell-based, HeLa, Wee1K328M-luciferase, luminescence; Wee1-like protein kinase (Homo sapiens), P30291; HeLa Luc-Wee1K328M stability; 100% = proteasome inhibitor MG132 effect; reporter increase, % at 5 µM; 220,000 tested, 1.2% active; AID 1321, 2008;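 active = activation above the mean of all tested compounds plus 3 SD, set per screening run, cut at about 8.8% in these data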;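 note: cells exposed to compound for 20 h before luminescence read; 0% = DMSO alone and 100% = MG132 at 30 µM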
Insulin prom inh: inhibitors of insulin promoter-driven GFP, primary screen, imaging, TRM-6 cells, eGFP reporter, cell count. reporter expression induced with tamoxifen. inhibition, % at 2 µM. 130,000 tested, 0.9% active;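 active = inhibition above the mean plus 3 SD, with well images judged a real hit on visual review, cut at about 60% in these data, passing the limit was not always enough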
RBBP9 inhibitor: human RBBP9 inhibitors, primary screen, biochemical, fluorescence polarization, FP-Rh probe, HTS; Serine hydrolase RBBP9 (Homo sapiens), O75884; recombinant RBBP9; inhibition, % at 7.94 µM; 220,000 tested, 0.2% active; AID 1515, 2009;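 active = inhibition above the campaign mean of all tested compounds plus 3 SD, cut at about 14% in these data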;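 note: plate controls were DMSO wells with RBBP9 for no effect and wells lacking RBBP9 protein for full effect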
Target sequence (O75884 whole entry, looked up): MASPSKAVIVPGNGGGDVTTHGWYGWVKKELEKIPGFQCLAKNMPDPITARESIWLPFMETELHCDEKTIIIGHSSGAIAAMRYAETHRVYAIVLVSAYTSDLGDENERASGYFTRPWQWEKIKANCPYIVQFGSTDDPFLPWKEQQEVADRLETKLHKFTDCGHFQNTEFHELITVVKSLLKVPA
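Test system: recombinant human RBBP9; Timing: 30 min then 45 min, 25 °C; Detection: fluorescence polarization; Control set: RBBP9 with DMSO as uninhibited control, no-protein wells as full inhibition; Compound dosing: one concentration, 7.94 µM nominal, 0.794% DMSO; Probe or stimulus: FP-Rh activity-based probe, 375 nM before mixing.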
Ins promoter up: insulin promoter activators in MIN6 cells, imaging, high-content screening, mouse beta cells; MIN6 insulin promoter-GFP reporter; active compounds read high; z-score at 5 µM; 190,000 tested, 0.3% active; AID 1625, 2009;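 active = z-score above 3 at 5 µM with at least 500 cells counted in the well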
Numbers without * were called inactive; x = no result shown. Hits are enriched below; roughly 2.2% of the tested compounds scored in any of these assays.

SMILES	MDM2 E3 inh	Hsp70 act	Wee1 degr inh	Insulin prom inh	RBBP9 inhibitor	Ins promoter up
Cc1cc(NS(=O)(=O)c2ccc(NC(=O)c3cc4cc(Br)ccc4oc3=O)cc2)no1	10.4	-0.4	-1.2	36.4	0.0	0.21
COC(=O)c1cnc(Oc2c(Cl)cc(N)cc2Cl)cc1C(F)(F)F	-2.8	x	2.6	x	-3.2	-0.1
Cc1ccc(S(=O)(=O)N2CCN(C(=O)CC(C)C)CC2)cc1	31.8*	-0.2	0.9	-3.7	-3.2	0.13
O=C(c1cc2c(s1)CCCCC2)N1CCN(c2ncccn2)CC1	-11.5	-0.2	-2.9	-2.7	-6.7	0.55
Cc1ccc(NC(=O)CSc2nnc(/N=C/N(C)C)s2)cc1	-25.3	-0.3	2.4	x	-5.6	x
CCCCCCCn1c(NC(=O)CC)nc2ccccc21	-1.3	x	-1.1	x	-3.7	-1.93
NC(=O)CNC(=O)c1ccc(Cl)cc1	-8.6	x	9.1*	x	4.0	-0.79
COCc1cc(C)nc(Nc2ccccc2C)c1C#N	3.5	-0.3	-1.6	-408.1	2.7	3.32*
Cc1cc(C)nc(S/C=C/C(=O)c2ccc(F)cc2)n1	59.2*	x	-1.8	x	-6.7	x
O=C(O)c1ccccc1C(=O)NCCc1c(C(=O)O)[nH]c2ccc(Cl)cc12	-11.6	x	2.9	x	0.0	0.64
CCN(CC)CCOC(=O)c1ccc(Cl)cc1	-13.1	-0.2	0.9	-25.4	-14.2	0.34
COc1ccc2[nH]c(C(=O)O)c(CCNC(C)=O)c2c1	40.0*	0.0	-0.8	56.2	-2.7	0.29
CC(=O)Nc1ccc(NC(=O)c2cc(C)nn2-c2ccccc2)cc1	-0.6	-0.1	-0.2	56.0	-3.9	0.55
COc1ccc(C)cc1N(C(=O)c1ccccc1F)c1nc2ccccc2s1	-0.1	-0.1	3.7	-3.1	-5.7	-0.1
Cc1cc(C)nc(NC(=O)/C=C/c2ccc3c(c2)OCO3)c1	-17.5	-0.3	8.9*	-18.5	-7.9	-0.1
O=c1c(N2CCOCC2)c(N2CCOCC2)c1=O	0.6	x	-1.6	x	2.8	3.02*
O=C(NCc1ccccn1)C(=O)NCc1ccccn1	-10.4	0.2	3.7	80.0*	-1.6	0.06
CCOc1ccc(C(=O)OCCN(CC)CC)cc1	-8.6	-0.3	-0.5	80.0*	-8.5	x
O=C(O)c1ccc(COc2ccc3c4c(c(=O)oc3c2)CCC4)o1	-45.2	-0.2	0.3	0.0	2.4	1.71
CCOC(=O)c1ccc(NC(=O)Nc2ccc(F)cc2)cc1	-9.2	0.1	10.1*	46.7	-9.5	-1.34
O=C(N/N=C/c1cccc(C(F)(F)F)c1)c1ccccc1O	-5.8	0.0	-1.3	x	-9.1	0.03
CCCn1c(SCC(=O)NC2CCCCC2)nnc1-c1ccncc1	-5.7	-0.1	0.5	-25.0	-5.3	3.06*
O=C(Nc1cccc2nsnc12)C1CC(=O)N(c2ccccc2)C1 (stereo not given)	-16.7	-0.4	-1.8	x	1.1	1.19
O=C(O)c1cc(-c2cccs2)nc2cc3c(cc12)OCCO3	-15.7	-0.2	-1.2	85.7*	2.5	x
CCOC(=O)N1CCN(C(=O)C2CCCN(S(=O)(=O)c3cc(C)ccc3OC)C2)CC1 (stereo not given)	78.6*	0.0	1.0	28.6	-0.4	0.52
SMILES	MDM2 E3 inh	Hsp70 act	Wee1 degr inh	Insulin prom inh	RBBP9 inhibitor	Ins promoter up
O=C(c1ccc(COc2ccccc2Cl)o1)N1N=C(C(F)F)CC1(O)C(F)F (stereo not given)	4.7	-0.3	10.6*	20.0	-9.2	0.19
Cc1c(/C=N/NC(=O)c2ccc(Br)o2)cnn1C	-15.8	x	1.2	x	-11.7	-0.02
O=C1Nc2ccccc2N=C(c2ccccc2)c2ccccc21	-10.3	x	2.8	x	-0.8	-0.39
Nc1nc(-c2ccc(Cl)cc2)cc(C(F)(F)F)n1	-83.7	0.4	0.3	0.0	-5.0	-0.27
CC(=O)NNC(=O)c1nc(-c2ccccc2)c(C)o1	-6.2	x	-0.7	x	-12.3	-1.18
COc1ccc(N2C(=O)C(CC(=O)Nc3ccccc3)N(Cc3ccccn3)C2=S)cc1 (stereo not given)	-2.4	0.1	9.1*	-40.0	-1.0	-0.25
COc1ccccc1N1CCN(C(=O)c2n[nH]c3ccccc23)CC1	-15.8	-0.4	-3.2	75.0*	-8.0	-0.95
O=C(O)c1cccc(NS(=O)(=O)c2ccc(Cl)c(C(=O)O)c2)c1	-4.4	0.4	0.8	x	-4.8	0.94
COc1ccc(C)cc1NC(=O)CC(O)(C(F)(F)F)C(F)(F)F	-15.8	-0.2	-0.5	x	2.0	-0.61
CC(=O)Nc1ccc(N2CCCC2)cc1	-10.3	-0.2	-0.4	-24.1	1.0	-0.04
CCOC(=O)c1c(C)[nH]c(N=Nc2ccc(C)cc2)c1C	-4.7	0.7	1.8	25.7	-9.6	-0.63
NC(=O)C1CCN(C(=O)CN2C(=O)c3ccccc3S2(=O)=O)CC1	-14.7	-0.1	-0.8	18.8	-5.7	-0.08
Cc1cc(S(=O)(=O)NC2CCCCC2)c(C)s1	-3.6	-0.3	0.2	x	-4.6	3.49*
Cc1nc2c([nH]c3ccccc32)c(=O)n1N	-10.2	-0.2	-2.3	100.0*	0.0	-0.34
COC(=O)c1ccc(NC(=O)CNC(=O)C2CCCCC2)c(C)c1	-10.3	-0.5	10.2*	0.0	3.8	-0.57
COc1cc(/C=N/Nc2cc(C)nc(NS(=O)(=O)c3ccccc3)n2)ccc1O	-10.5	x	10.0*	x	-2.4	x
CC(=O)Nc1ccc(OCCC[n+]2ccccc2)cc1	6.6	-0.4	-3.4	x	-6.1	0.06
Cc1nc2c(oc3ccccc32)c(=O)o1	2.5	0.0	-0.7	0.0	-0.7	4.23*
COC(=O)c1cc(-c2ccc(Cl)cc2)n[nH]1	-3.4	-0.1	3.6	x	-9.4	0.39
CCCNC(=O)c1ccc2c(c1)CCN2S(C)(=O)=O	-14.1	0.2	3.3	-28.6	-8.7	0.11
CC(C)(C)NC(=O)NC(=O)COc1ccc(Br)cc1Br	-27.9	-0.2	9.8*	x	-4.6	-0.05
COc1ccccc1N1CCN(CC(=O)c2ccc3ccn(C(C)=O)c3c2)CC1	-9.8	-0.1	-2.5	x	-4.8	0.04
CCCCC/C(=N\NC(=O)Nc1ccccc1)c1ccccc1	-16.1	-0.2	9.2*	-50.0	-6.6	0.04
CC(=O)N1CC[n+]2c(-c3ccc(Cl)cc3)csc21	-9.6	-0.4	0.9	14.3	-15.4	-0.39
